Experimental data reported in BindingDB's records for doi:10.1021/acs.jmedchem.8b01912 (Monash University, 2019).

Target: T1, fMet-Leu-Phe receptor (Homo sapiens, UniProt P21462)
T1 sequence (P21462 whole entry): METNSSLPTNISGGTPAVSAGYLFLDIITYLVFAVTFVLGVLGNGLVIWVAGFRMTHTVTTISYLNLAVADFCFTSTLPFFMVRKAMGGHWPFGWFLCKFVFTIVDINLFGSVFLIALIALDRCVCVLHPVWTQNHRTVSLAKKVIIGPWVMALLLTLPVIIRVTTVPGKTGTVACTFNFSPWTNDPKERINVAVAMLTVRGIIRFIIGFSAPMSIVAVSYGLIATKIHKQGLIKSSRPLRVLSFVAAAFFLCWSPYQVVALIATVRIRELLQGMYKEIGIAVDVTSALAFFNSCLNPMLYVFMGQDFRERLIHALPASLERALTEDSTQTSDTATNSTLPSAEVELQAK
Assay: Biased agonist activity at human FPR1 expressed in FlpIn-CHO cells assessed as intracellular calcium mobilization by Fluo-4-AM dye based fluorescence assay
Outline: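 Agonist transduction coefficients (Log(τ/KA)) for each signaling output estimated with an extension of the Black-Leff operational model. Values normalized to a reference ligand and to Ca2+ mobilization as reference pathway, giving ΔLog(τ/KA) and Log(bias factors). Data are mean ± SEM of 4 independent experiments, each performed in duplicate.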

CCCCC(C(=O)Nc1ccc(Cl)cc1)n1nc(C)cc(Cc2ccccc2OC)c1=O (stereo unspecified)
EC50: 891 nM
